Test results published in ChEMBL document CHEMBL3779860, “A Designed Tryptophan- and Lysine/Arginine-Rich Antimicrobial Peptide with Therapeutic Potential for Clinical Antibiotic-Resistant Candida albicans Vaginitis” (J Med Chem, 2016).
Calls of active or inactive are those of the source. The calls are words filed in the database; no cut-off is given here.

Key:
Candida albicans [1] = assay: Antimicrobial activity against antibiotic resistant Candida albicans clinical isolate 08030809 assessed as clone count at MIC after 10 mins by colony counting assay (reference value: 102 +/- 11 CFU); format: functional
Candida albicans [2] = assay: Antimicrobial activity against antibiotic resistant Candida albicans clinical isolate 08032710 compound treated in PBS solution measured after 36 hrs by disc diffusion method; format: functional; settings: isolate 08032710, 36 h
Procedure, shortened: (§1)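 Salt-tolerance test: peptide at 2 mg/mL was prepared in sterile ddH2O, in 150 mM NaCl, or in PBS (150 mM NaCl, 2.7 mM KCl, 1.5 mM KH2PO4, 8 mM K2HPO4, pH 7.2). Anti-C. albicans activity was then assessed by inhibition zone on Sabouraud medium with 0.7% agar.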

Mus musculus [3] = assay: (§2) Antiinflammatory activity in antibiotic resistant Candida albicans clinical isolate 08030809 induced mouse vaginitis model assessed as microabscess number in vaginal tissue at 20 ug administered as intravaginal instillation measured on day 6 by hematoxylin-eosin staining based microscopic method (reference value: 61); format: functional, Vagina
Procedure, shortened: (§3)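 Mice given weekly subcutaneous estradiol valerate (0.5 mg in 0.1 mL vegetable oil) 72 h before infection. Infected intravaginally with 20 µL of 10^7 CFU/mL C. albicans 08030809. Intravaginal instillation of 20 µL daily for 16 days. Vaginal canals excised after lavage, formalin-fixed, paraffin-embedded, HE-stained. Microabscesses counted per high-power field over 6 fields per section, three independent experiments.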

Candida albicans [4] = assay: Antimicrobial activity against antibiotic resistant Candida albicans clinical isolate 08030809 assessed as clone count at 10 times MIC after 12 hrs by colony counting assay (reference value: 54153 +/- 8769 CFU); format: functional
Candida albicans [5] = assay: Antimicrobial activity against antibiotic resistant Candida albicans clinical isolate 08030809 in mouse vaginitis model assessed as decrease in colony count in lavage liquid of vagina at 50 ug administered as intravaginal instillation measured on day 16; format: functional
Candida albicans [6] = assay: Antimicrobial activity against antibiotic resistant Candida albicans clinical isolate 08032815 compound treated in double distilled water measured after 36 hrs by disc diffusion method; format: functional; settings: isolate 08032815, 36 h; procedure, shortened: as §1
Candida albicans [7] = assay: Antimicrobial activity against antibiotic resistant Candida albicans clinical isolate 08030809 compound treated in double distilled water measured after 36 hrs by disc diffusion method; format: functional; settings: isolate 08030809, 36 h; procedure, shortened: as §1
Candida albicans [8] = assay: Antimicrobial activity against antibiotic resistant Candida albicans clinical isolate 08030809 assessed as clone count at 10 times MIC after 30 mins by colony counting assay (reference value: 156 +/- 16 CFU); format: functional
Candida albicans [9] = assay: Effect on cell membrane integrity in antibiotic resistant Candida albicans clinical isolate 08030809 at MIC measured every 2 mins upto 20 mins by SYTOX green nucleic acid staining-based fluorescence assay; format: functional, organism-based
Procedure, shortened: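 Exponential-phase C. albicans 08030809 was washed and resuspended at 10^6 CFU/mL in 10 mM PBS pH 7.4. Cells were loaded with 0.1 µM (final) SYTOX Green for 15 min at 37°C with shaking, then test samples were added. Fluorescence (ex 488/em 530 nm) was recorded every 2 min as RFU. Mean ± SE of five independent experiments.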

Candida albicans [10] = assay: Antimicrobial activity against antibiotic resistant Candida albicans clinical isolate 08032815 compound treated in NaCl solution measured after 36 hrs by disc diffusion method; format: functional; settings: isolate 08032815, 36 h; procedure, shortened: as §1
Candida albicans [11] = assay: Antimicrobial activity against antibiotic resistant Candida albicans clinical isolate 08030809 assessed as clone count at MIC after 12 hrs by colony counting assay (reference value: 54153 +/- 8769 CFU); format: functional
Candida albicans [12] = assay: Antimicrobial activity against antibiotic resistant Candida albicans clinical isolate 08030809 assessed as clone count at 5 times MIC after 24 hrs by colony counting assay (Rvb > 10^5 CFU); format: functional
Candida albicans [13] = assay: Antimicrobial activity against antibiotic resistant Candida albicans clinical isolate 08030809 compound treated in PBS solution measured after 36 hrs by disc diffusion method; format: functional; settings: isolate 08030809, 36 h; procedure, shortened: as §1
Candida albicans [14] = assay: Antimicrobial activity against antibiotic resistant Candida albicans clinical isolate 08032815 compound treated in PBS solution measured after 36 hrs by disc diffusion method; format: functional; settings: isolate 08032815, 36 h; procedure, shortened: as §1
Candida albicans [15] = assay: Antimicrobial activity against antibiotic resistant Candida albicans clinical isolate 08030809 in mouse vaginitis model assessed as colony count in lavage liquid of vagina at 50 ug administered as intravaginal instillation measured on day 16; format: functional
Candida albicans [16] = assay: Antimicrobial activity against antibiotic resistant Candida albicans clinical isolate 08030809 assessed as clone count at 5 times MIC after 3 hrs by colony counting assay (reference value: 3687 +/- 543 CFU); format: functional
Candida albicans [17] = assay: Antimicrobial activity against antibiotic resistant Candida albicans clinical isolate 08030809 in mouse vaginitis model assessed as decrease in colony count in lavage liquid of vagina administered as intravaginal instillation measured on day 1, 6, 11, 16; format: functional, organism-based
Candida albicans [18] = assay: Antimicrobial activity against antibiotic resistant Candida albicans clinical isolate 08030809 assessed as clone count at 5 times MIC after 30 mins by colony counting assay (reference value: 156 +/- 16 CFU); format: functional
Candida albicans [19] = assay: Antimicrobial activity against antibiotic resistant Candida albicans clinical isolate 08030809 assessed as clone count at MIC after 24 hrs by colony counting assay (Rvb > 10^5 CFU); format: functional
Candida albicans [20] = assay: Antimicrobial activity against antibiotic resistant Candida albicans clinical isolate 08030809 in mouse vaginitis model assessed as decrease in colony count in lavage liquid of vagina at 20 ug administered as intravaginal instillation measured on day 11; format: functional
Mus musculus [21] = assay: as §2, with “after 16 days” for “on day 6”; format: functional, Vagina; procedure, shortened: as §3
Candida albicans [22] = assay: Antimicrobial activity against antibiotic resistant Candida albicans clinical isolate 08030809 compound treated in NaCl solution measured after 36 hrs by disc diffusion method; format: functional; settings: isolate 08030809, 36 h; procedure, shortened: as §1
Mus musculus [23] = assay: Antiinflammatory activity in antibiotic resistant Candida albicans clinical isolate 08030809 induced mouse vaginitis model assessed as reduction in TNF-alpha secretion in vaginal tissue at 50 ug administered as intravaginal instillation measured on day 10 by ELISA; format: functional, Vagina
Procedure, shortened: (§4)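 Same estradiol-primed mouse model, infected intravaginally with C. albicans 08030809 and treated by intravaginal instillation (20 µL/mouse). Vaginal canals excised on day 10 of treatment and homogenised in 0.9% NaCl. Supernatant taken after 2,000 g for 15 min. TNF-α, IL-6, IL-1β and IL-10 measured by ELISA. Mean ± SE of three independent experiments; unpaired t-test versus vehicle.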

Mus musculus [24] = assay: Antiinflammatory activity in antibiotic resistant Candida albicans clinical isolate 08030809 induced mouse vaginitis model assessed as reduction in TNF-alpha secretion in vaginal tissue at 20 ug administered as intravaginal instillation measured on day 10 by ELISA; format: functional, Vagina; procedure, shortened: as §4
Candida albicans [25] = assay: Antimicrobial activity against antibiotic resistant Candida albicans clinical isolate 08032821 compound treated in double distilled water measured after 36 hrs by disc diffusion method; format: functional; settings: isolate 08032821, 36 h; procedure, shortened: as §1
Candida albicans [26] = assay: Antimicrobial activity against antibiotic resistant Candida albicans clinical isolate 08030809 assessed as clone count at MIC after 1 min by colony counting assay (reference value: 62 +/- 7 CFU); format: functional
Mus musculus [27] = assay: Antiinflammatory activity in antibiotic resistant Candida albicans clinical isolate 08030809 induced mouse vaginitis model assessed as reduction in IL-10 secretion in vaginal tissue at 20 ug administered as intravaginal instillation measured on day 10 by ELISA; format: functional, Vagina; procedure, shortened: as §4

In the case of H-VKRWKKWRWKWKKWV-NH2, the Activity (Candida albicans [1]) is reported as 15 CFU, the MIC (Candida albicans [2]) is reported as 2.79 µg/mL and the Activity (Mus musculus [3]) is reported as 16. The Activity (Candida albicans [4]) was 0 CFU, the “inhibition (INH)” value (Candida albicans [5]) was 83% and the MIC (Candida albicans [6]) was 2.79 µg/mL. For the same substance, the MIC (Candida albicans [7]) was 1.4 µg/mL, the Activity (Candida albicans [8]) was 0 CFU and the Activity (Candida albicans [9]) was “Active”. The MIC (Candida albicans [10]) was 2.79 µg/mL, the Activity (Candida albicans [11]) was 0 CFU and the Activity (Candida albicans [12]) was 0 CFU. It also gave an MIC (Candida albicans [13]) of 1.4 µg/mL, an MIC (Candida albicans [14]) of 2.79 µg/mL and an Activity (Candida albicans [15]) of 2.9 ×10³ CFU/ml. The Activity (Candida albicans [16]) was 0 CFU, the inhibition (Candida albicans [17]) was “Dose-dependent effect” and the Activity (Candida albicans [18]) was 0 CFU. For the same substance, the Activity (Candida albicans [19]) was 0 CFU, the “inhibition (INH)” value (Candida albicans [20]) was 37% and the Activity (Mus musculus [21]) was <3. For the same substance, the MIC (Candida albicans [22]) was 1.4 µg/mL, the “inhibition (INH)” value (Mus musculus [23]) was 53% and the “inhibition (INH)” value (Mus musculus [24]) was 32%. For the same substance, the MIC (Candida albicans [25]) was 2.65 µg/mL, the Activity (Candida albicans [26]) was 18 CFU and the “inhibition (INH)” value (Mus musculus [27]) was 39%.
